Laboratory results: ChEMBL document CHEMBL1127085, “Derivatives of 2-(dipropylamino)tetralin: effect of the C8-substituent on the interaction with 5-HT1A receptors” (J Med Chem, 1993)

How the values were obtained:
[1] = biological target: T1, 5-hydroxytryptamine receptor 1A (Rattus norvegicus) (UniProt P19327); assay: Antagonistic effect on 5-HT syndrome or behavior of rat induced by (R)-1 at the dose of 32 and 1.0 umol/kg of compound (R)-1; type: functional
T1 sequence (whole entry): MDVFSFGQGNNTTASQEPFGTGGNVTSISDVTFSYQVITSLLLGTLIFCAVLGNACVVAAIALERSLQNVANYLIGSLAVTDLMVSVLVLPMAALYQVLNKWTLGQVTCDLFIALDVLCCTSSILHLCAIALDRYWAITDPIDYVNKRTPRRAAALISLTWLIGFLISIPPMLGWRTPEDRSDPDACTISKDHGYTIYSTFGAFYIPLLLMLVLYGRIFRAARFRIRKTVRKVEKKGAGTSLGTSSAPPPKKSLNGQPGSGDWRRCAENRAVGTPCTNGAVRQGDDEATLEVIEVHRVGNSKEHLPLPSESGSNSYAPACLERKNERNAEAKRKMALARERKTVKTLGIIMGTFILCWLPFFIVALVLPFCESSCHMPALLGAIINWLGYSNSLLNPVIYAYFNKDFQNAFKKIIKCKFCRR
Summary of the method: (§1)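 Compound (32 µmol/kg sc) or saline injected 10 min before (R)-8-OH-DPAT (1.0 µmol/kg sc). Flat body posture, forepaw treading and hindlimb abduction scored during 30 min of observation. Results as number of rats showing the behaviour out of number tested; Fisher's exact probability test.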

[2] = biological target: T2, Dopamine receptor (Rattus norvegicus) (UniProt P25115+P19020+P30729+P18901+P61169); assay: Dopamine (DA) turnover in rat corpus striatum; type: functional, tissue-based
Summary of the method: (§2)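 Rats given compound sc in 0.9% NaCl (screening dose typically 32 µmol/kg); decapitated about 30 min after dosing. Hippocampus and corpus striatum dissected and frozen. Perchloric acid homogenates analysed by HPLC with electrochemical detection. Turnover taken as 5-HIAA/5-HT or DOPAC/DA, expressed as percent of saline control. Means ± SEM; n = 5-7 controls, 4-6 treated. ANOVA with Tukey test.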

[3] = biological target: T1, 5-hydroxytryptamine receptor 1A (Rattus norvegicus); assay: 5-HT (serotonin) turnover in rat hippocampus; type: functional, tissue-based; summary of the method: as §2
Rattus norvegicus [4] = assay: Change in body temperature of rats upon administration after 30 minutes (p<0.01); type: functional
Summary of the method: (§3)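 Colonic temperature taken with an electrical thermometer probe 3.5 cm deep, before and 30 min after sc injection in saline. Change reported in °C as mean ± SEM; animal numbers as in the cage-leaving test. ANOVA with Tukey test.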

[5] = biological target: T1, 5-hydroxytryptamine receptor 1A (Rattus norvegicus); assay: Induction of clear-cut 5-HT motor syndrome in normal rats at the dose of 32 micro mol/kg; type: functional
[6] = biological target: T1, 5-hydroxytryptamine receptor 1A (Rattus norvegicus); assay: Induction of clear-cut 5-HT motor syndrome in reserpine (5 mg/kg, sc) pretreated rats at the dose of 32 micro mol/kg; type: functional, organism-based
[7] = biological target: T1, 5-hydroxytryptamine receptor 1A (Rattus norvegicus); assay: Number of rats displaying the 5-HT syndrome or leaving the cage out of the number of rats tested; type: functional
Rattus norvegicus [8] = assay: Antagonistic effect on body temperature of rat induced by (R)-1 at the dose of 32 and 1.0 umol/kg of compound (R)-1; type: functional
Summary of the method: (§4)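 Compound (32 µmol/kg sc) or saline injected 10 min before (R)-8-OH-DPAT (1.0 µmol/kg sc). Colonic temperature taken before injection and 30 min later; result is the change from the preinjection value. One-way ANOVA with Tukey HSD test.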

Rattus norvegicus [9] = species: Rattus norvegicus; assay: Dopamine (DA) turnover in rat corpus striatum (p<0.01); type: functional; summary of the method: as §2
[10] = biological target: T1, 5-hydroxytryptamine receptor 1A (Rattus norvegicus); assay: 5-HT (serotonin) turnover in rat hippocampus (p<0.01); type: functional, tissue-based
Summary of the method: (§5)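 Rats dosed sc (screening dose typically 32 µmol/kg, in 0.9% NaCl, 2 mL/kg); decapitated 5-10 min after the 30-min rating, […]. Hippocampus dissected and frozen. 5-HIAA/5-HT ratio measured by HPLC with electrochemical detection (+0.85 V) after perchloric acid homogenisation. Reported as percent of saline control, mean ± SEM, n = 4-6 per group; ANOVA with Tukey test.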

Rattus norvegicus [11] = assay: Induction of clear-cut 5-HT motor syndrome in normal rats at the dose of 32 umol/kg; type: functional
Rattus norvegicus [12] = assay: Induction of clear-cut 5-HT motor syndrome in reserpine (5 mg/Kg, sc) pretreated rats at the dose of 10 uM/Kg; type: functional
Rattus norvegicus [13] = assay: Change in body temperature of rats upon administration after 30 minutes; type: functional; summary of the method: as §3
Rattus norvegicus [14] = assay: Induction of clear-cut 5-HT motor syndrome in normal rats at the dose of 10 uM/Kg; type: functional
Rattus norvegicus [15] = assay: Antagonistic effect on 5-HT syndrome or behavior of rat induced by (R)-8-hydroxy-DPAT at the dose of 32 and 1.0 umol/kg; type: functional; summary of the method: as §1
Rattus norvegicus [16] = assay: Antagonistic effect on body temperature of rat induced by (R)-1 at the dose of 32 umol/kg with saline; type: functional; summary of the method: as §4
Rattus norvegicus [17] = assay: Antagonistic effect on 5-HT syndrome or behavior of rat at the dose of 32 umol/kg with saline; type: functional; summary of the method: as §1
Rattus norvegicus [18] = assay: Induction of clear-cut 5-HT motor syndrome in reserpine (5 mg/Kg, sc) pretreated rats at the dose of 1 uM/Kg; type: functional
[19] = biological target: T3, 5-hydroxytryptamine receptor 1A (Rattus norvegicus, UniProt P19327); assay: Binding affinity of 5-hydroxytryptamine 1A receptor using [3H]-8-OH-DPAT as radioligand.
T3 sequence (P19327 whole entry): T1 sequence (whole entry)
Summary of the method: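 Membranes from cortex and hippocampus of male Sprague-Dawley rats, pooled from at least six rats, preincubated with 10 µM pargyline. Assay used 2 nM [3H]-8-OH-DPAT, test compound at 1-300 nM and 5 mg/mL tissue in 50 mM Tris-HCl with 4.0 mM CaCl2 and 5.7 mM ascorbate, pH 7.5. Incubated 10 min at 37 °C, filtered on GF/B, scintillation counted.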

[20] = biological target: T2, Dopamine receptor (Rattus norvegicus); assay: Effect of accumulation of DOPA in rat striatum at the dose of 32 umol/kg; type: functional, tissue-based
Summary of the method: (§6)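 Test compound given sc in 0.9% NaCl. NSD 1015 (287 µmol/kg sc) given 30 min later to inhibit aromatic L-amino acid decarboxylase; rats decapitated after a further 30 min. Hippocampus and striatum stored at -40 °C for up to 1 week. Perchloric acid homogenates with α-methyl-5-hydroxytryptophan internal standard; 5-HTP and DOPA measured by HPLC-EC. Percent of control, means ± SEM; ANOVA with Tukey test.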

[21] = biological target: T1, 5-hydroxytryptamine receptor 1A (Rattus norvegicus); assay: Effect of 5-HT accumulation in rat hippocampus at the dose of 32 umol/kg (p<0.01); type: functional, tissue-based; summary of the method: as §6
[22] = biological target: T1, 5-hydroxytryptamine receptor 1A (Rattus norvegicus); assay: Induction of clear-cut 5-HT motor syndrome in reserpine (5 mg/Kg, sc) pretreated rats at the dose of 32 uM/Kg; type: functional, organism-based
Rattus norvegicus [23] = assay: Induction of clear-cut 5-HT motor syndrome in normal rats at the dose of 32 uM/Kg; type: functional
Rattus norvegicus [24] = assay: Induction of clear-cut 5-HT motor syndrome in normal rats at the dose of 1 uM/Kg; type: functional
Rattus norvegicus [25] = assay: Induction of clear-cut 5-HT motor syndrome in reserpine (5 mg/kg, sc) pretreated rats at the dose of 10 micro mol/kg; type: functional
Rattus norvegicus [26] = assay: Effect of DOPA accumulation in rat striatum at the dose of 0.32 umol/kg (p<0.01); type: functional; summary of the method: as §6
[27] = biological target: T1, 5-hydroxytryptamine receptor 1A (Rattus norvegicus); assay: 5-HT (serotonin) turnover in rat hippocampus (p<0.05); type: functional, tissue-based; summary of the method: as §5
Rattus norvegicus [28] = assay: Effect of accumulation of DOPA in rat striatum at the dose of 0.32 umol/kg (p<0.01); type: functional; summary of the method: as §6
Rattus norvegicus [29] = assay: Induction of clear-cut 5-HT motor syndrome in normal rats at the dose of 10 micro mol/kg; type: functional
Rattus norvegicus [30] = assay: Effect of DOPA accumulation in rat striatum at the dose of 32 umol/kg; type: functional; summary of the method: as §6

For `CCCN(CCC)[C@@H]1CCc2cccc(-c3ccccc3)c2C1`, the Effect [1] was 4, the Turnover [2] was 85 and the Turnover [3] was 98. The Temperature (Rattus norvegicus [4]) was 0.3, the Behavioral effect [5] was 0 and the Behavioral effect [6] was 0. The No. of rats [7] was 3 and the Temperature (Rattus norvegicus [8]) was -3.68.

Compound `CCCN(CCC)[C@@H]1CCc2ccccc2C1` has a Turnover (Rattus norvegicus [9]) of 77, a Temperature (Rattus norvegicus [4]) of -1.4 and a Behavioral effect [6] of 4. It also gave a Turnover [10] of 51, a No. of rats [7] of 4 and a Behavioral effect (Rattus norvegicus [11]) of 4.

For `CCCN(CCC)[C@H]1CCc2ccccc2C1`, the Turnover [3] was 104, the Turnover (Rattus norvegicus [9]) was 62 and the Temperature (Rattus norvegicus [4]) was -1.6. The Behavioral effect [5] was 5, the Behavioral effect [6] was 0 and the No. of rats [7] was 5.

For `CCCN(CCC)[C@H]1CCc2cccc(C(=O)OC)c2C1`, the Turnover [2] was 98, the Turnover [3] was 59 and the Behavioral effect (Rattus norvegicus [12]) was 4. It also gave a No. of rats [7] of 0, a Temperature (Rattus norvegicus [13]) of -2.5 and a Behavioral effect (Rattus norvegicus [14]) of 4.

With `CCCN(CCC)[C@H]1CCc2c(F)ccc(O)c2C1` the Effect (Rattus norvegicus [15]) was 0, the Temperature (Rattus norvegicus [16]) was -0.02 and the Temperature (Rattus norvegicus [8]) was -0.76. For the same compound, the Effect (Rattus norvegicus [17]) was 0.

`CCCN(CCC)C1CCc2cccc(C(C)=O)c2C1` (racemic) showed a Behavioral effect (Rattus norvegicus [18]) of 4 and a Ki [19] of 0.9 nM.

In the case of `CCCN(CCC)[C@H]1CCc2cccc(C)c2C1`, the Turnover [2] is reported as 80, the Turnover [3] is reported as 79 and the Accumulation [20] is reported as 119. The Temperature (Rattus norvegicus [4]) was -2.3, the Behavioral effect [5] was 4 and the Behavioral effect [6] was 0. The Accumulation [21] was 64 and the No. of rats [7] was 0.

`CCCN(CCC)[C@H]1CCc2cccc(-c3ccccc3)c2C1` showed an Effect [1] of 4, a Turnover [2] of 99 and a Turnover [3] of 98. The Behavioral effect [5] was 0, the Behavioral effect [6] was 0 and the No. of rats [7] was 4. It also gave a Temperature (Rattus norvegicus [8]) of -2.58 and a Temperature (Rattus norvegicus [13]) of 0.6.

`CCCN(CCC)[C@@H]1CCc2cccc(C(=O)c3ccccc3)c2C1` was tested, and the Turnover [2] was 122, the Turnover [3] was 74 and the Accumulation [20] was 69. For the same compound, the Behavioral effect [22] was 4, the Accumulation [21] was 56 and the No. of rats [7] was 0. It also gave a Temperature (Rattus norvegicus [13]) of -3.3, a Ki [19] of 4.6 nM and a Behavioral effect (Rattus norvegicus [23]) of 4.

Compound `CCCN(CCC)C1CCc2cccc(C#N)c2C1` (racemic) has a Behavioral effect [22] of 3 and a Ki [19] of 26 nM.

With `CCCN(CCC)[C@@H]1CCc2cccc(C(C)=O)c2C1` the Turnover [2] was 106, the Turnover [3] was 68 and the Behavioral effect (Rattus norvegicus [18]) was 4. The Behavioral effect (Rattus norvegicus [24]) was 4, the No. of rats [7] was 0 and the Temperature (Rattus norvegicus [13]) was -2.8.

Compound `CCCN(CCC)C1CCc2cccc(C(N)=O)c2C1` (racemic) has a Behavioral effect [22] of 4 and a Ki [19] of 6 nM.

For `CCCN(CCC)[C@@H]1CCc2cccc(C#N)c2C1`, the Behavioral effect (Rattus norvegicus [12]) was 3 and the Ki [19] was 19 nM.

Compound `CCCN(CCC)[C@H]1CCc2cccc(O)c2C1` has a Turnover [2] of 106, a Temperature (Rattus norvegicus [4]) of -2 and a Behavioral effect (Rattus norvegicus [25]) of 5. For the same compound, the Accumulation (Rattus norvegicus [26]) was 94, the Turnover [27] was 72 and the Accumulation (Rattus norvegicus [28]) was 94. It also gave a No. of rats [7] of 0 and a Behavioral effect (Rattus norvegicus [29]) of 4.

In the case of `CCCN(CCC)C1CCc2cccc(C(=O)OC)c2C1` (racemic), the Accumulation [20] is reported as 81, the Behavioral effect [22] is reported as 4 and the Accumulation (Rattus norvegicus [30]) is reported as 59. For the same compound, the Ki [19] was 2.4 nM.
